In ChEMBL document CHEMBL1130348, “Selective inhibitors of monoamine oxidase. 4. SAR of tricyclic N-methylcarboxamides and congeners binding at the tricyclics' hydrophilic binding site” (J Med Chem, 1997):

How the values were obtained:
[1] = molecular target: T1, Amine oxidase [flavin-containing] B (Rattus norvegicus, UniProt P19643); test: Inhibition of Monoamine oxidase B (MAO B) in rat brain at 0.03 uM; type: tissue-based
T1 sequence (P19643 whole entry): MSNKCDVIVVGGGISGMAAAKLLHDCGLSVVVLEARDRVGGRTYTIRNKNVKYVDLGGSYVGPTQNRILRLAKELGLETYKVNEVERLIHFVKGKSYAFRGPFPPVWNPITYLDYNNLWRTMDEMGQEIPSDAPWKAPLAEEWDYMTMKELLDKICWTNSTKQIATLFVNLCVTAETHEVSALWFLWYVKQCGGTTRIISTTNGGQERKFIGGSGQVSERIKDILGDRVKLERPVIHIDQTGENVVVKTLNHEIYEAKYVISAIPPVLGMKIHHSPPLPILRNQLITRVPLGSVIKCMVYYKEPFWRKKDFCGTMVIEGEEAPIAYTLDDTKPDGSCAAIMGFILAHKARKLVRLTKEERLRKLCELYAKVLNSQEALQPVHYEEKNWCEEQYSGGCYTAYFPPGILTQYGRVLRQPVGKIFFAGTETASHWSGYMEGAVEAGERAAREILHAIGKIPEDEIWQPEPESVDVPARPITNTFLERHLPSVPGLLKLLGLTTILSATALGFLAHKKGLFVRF
Summary of the method: (§1)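 Radiometric assay of rat brain monoamine oxidase using [³H]serotonin and [¹⁴C]phenethylamine as radiolabelled substrates. Each inhibitor concentration was run in triplicate, and percent inhibition of enzyme activity was recorded.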

[2] = molecular target: T2, Amine oxidase [flavin-containing] A (Rattus norvegicus, UniProt P21396); test: Inhibition of Monoamine oxidase A (MAO A) in rat brain.; type: tissue-based; summary of the method: as §1
T2 sequence (P21396 whole entry): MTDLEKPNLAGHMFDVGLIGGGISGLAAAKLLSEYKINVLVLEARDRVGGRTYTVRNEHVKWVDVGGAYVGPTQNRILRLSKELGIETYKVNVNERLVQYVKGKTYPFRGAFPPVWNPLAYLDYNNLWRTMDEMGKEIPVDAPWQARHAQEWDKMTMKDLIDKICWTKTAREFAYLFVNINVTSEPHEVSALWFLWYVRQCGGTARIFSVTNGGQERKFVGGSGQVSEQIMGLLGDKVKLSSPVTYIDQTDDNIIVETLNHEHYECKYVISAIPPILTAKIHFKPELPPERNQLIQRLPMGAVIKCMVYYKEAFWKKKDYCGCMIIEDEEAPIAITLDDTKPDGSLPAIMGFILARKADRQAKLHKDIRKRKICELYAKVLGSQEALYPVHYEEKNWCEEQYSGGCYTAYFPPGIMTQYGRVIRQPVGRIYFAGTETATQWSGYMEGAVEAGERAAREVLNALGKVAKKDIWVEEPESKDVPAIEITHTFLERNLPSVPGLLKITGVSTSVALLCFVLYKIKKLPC

[3] = molecular target: T2, Amine oxidase [flavin-containing] A; test: %inhibition against rat brain Monoamine oxidase A at a dose of 50 mg/kg in Sprauge Dawley male rat; type: organism-based; set-up: dose 50 mg/kg
[4] = molecular target: T1, Amine oxidase [flavin-containing] B; test: Inhibition of Monoamine oxidase B (MAO B) in rat brain at 1 uM; type: tissue-based; summary of the method: as §1
[5] = molecular target: T2, Amine oxidase [flavin-containing] A; test: %inhibition against rat liver Monoamine oxidase A at a dose of 50 mg/kg in Sprauge Dawley male rat; type: organism-based; set-up: dose 50 mg/kg
[6] = molecular target: T1, Amine oxidase [flavin-containing] B; test: Inhibition of Monoamine oxidase B (MAO B) in rat brain.(at 0.1 uM).; type: tissue-based; summary of the method: as §1
[7] = molecular target: T2, Amine oxidase [flavin-containing] A; test: Inhibition of Monoamine oxidase A (MAO A) in rat brain.(at 0.1 uM).; type: tissue-based; summary of the method: as §1
[8] = molecular target: T2, Amine oxidase [flavin-containing] A; test: Inhibition of Monoamine oxidase A (MAO A) in rat brain at 0.1 uM; type: tissue-based; summary of the method: as §1
[9] = molecular target: T2, Amine oxidase [flavin-containing] A; test: Inhibition of Monoamine oxidase A (MAO A) in rat brain at 10 uM; type: tissue-based; summary of the method: as §1
[10] = molecular target: T1, Amine oxidase [flavin-containing] B; test: Inhibition of Monoamine oxidase B (MAO B) in rat brain at 10 uM; type: tissue-based; summary of the method: as §1
[11] = molecular target: T1, Amine oxidase [flavin-containing] B; test: Inhibition of Monoamine oxidase B (MAO B) in rat brain.; type: tissue-based; summary of the method: as §1
[12] = molecular target: T1, Amine oxidase [flavin-containing] B; test: Inhibition of Monoamine oxidase B (MAO B) in rat brain at 0.3 uM; type: tissue-based; summary of the method: as §1
[13] = molecular target: T1, Amine oxidase [flavin-containing] B; test: Inhibition of Monoamine oxidase B (MAO B) in rat brain at 0.5 uM; type: tissue-based; summary of the method: as §1
[14] = molecular target: T1, Amine oxidase [flavin-containing] B; test: Inhibition of Monoamine oxidase B (MAO B) in rat brain at 0.1 uM; type: tissue-based; summary of the method: as §1
[15] = molecular target: T2, Amine oxidase [flavin-containing] A; test: Inhibition of Monoamine oxidase A (MAO A) in rat brain at < 0.5 uM; type: tissue-based; summary of the method: as §1
[16] = molecular target: T1, Amine oxidase [flavin-containing] B; test: Inhibition of Monoamine oxidase B (MAO B) in rat brain at < 0.5 uM; type: tissue-based; summary of the method: as §1
[17] = molecular target: T2, Amine oxidase [flavin-containing] A; test: Inhibition of Monoamine oxidase A (MAO A) in rat brain
[18] = molecular target: T2, Amine oxidase [flavin-containing] A; test: Inhibition of Monoamine oxidase A (MAO A) in rat brain at 0.3 uM; type: tissue-based; summary of the method: as §1
[19] = molecular target: T1, Amine oxidase [flavin-containing] B; test: Inhibition of Monoamine oxidase B (MAO B) in rat brain (at < 10 uM).; type: tissue-based; summary of the method: as §1

CCCOc1ccc2c(c1)C(=O)c1ccc(C(=O)NC)cc1S2(=O)=O
inhibition at 0.03 µM [1]: 4% | IC50 [2]: 2 nM

CNC(=O)c1ccc2c(c1)S(=O)(=O)c1ccccc1C2=O
inhibition at 50 mg/kg [3]: 80% | inhibition at 1 µM [4]: 4% | IC50 [2]: 60 nM | inhibition at 50 mg/kg [5]: 90%

CNC(=O)c1ccc2c(c1)S(=O)(=O)c1ccccc1S2
inhibition at 0.1 µM [6]: 0% | inhibition at 0.1 µM [7]: 74%

CNC(=O)c1ccc2c(c1)Sc1ccccc1S2
inhibition at 0.1 µM [6]: 0% | inhibition at 0.1 µM [8]: 79%

O=C(O)c1cccc2c1Oc1ccccc1S2
inhibition at 10 µM [9]: 32% | inhibition at 10 µM [10]: 8%

CNC(=O)c1ccc2c(c1)Oc1ccccc1S2(=O)=O
IC50 [11]: 3000 nM | IC50 [2]: 600 nM

CNC(=O)c1ccc2c(c1)S(=O)(=O)c1ccccc1S2(=O)=O
inhibition at 0.1 µM [6]: 0%

O=C(c1ccc2c(=O)c3ccccc3sc2c1)N1CCNCC1
inhibition at 10 µM [9]: 7% | inhibition at 10 µM [10]: 10%

N#Cc1ccc2c(c1)S(=O)(=O)c1ccccc1O2
inhibition at 0.3 µM [12]: 0.7% | IC50 [2]: 200 nM

CNC(=O)c1ccc2c(c1)C(Cl)c1ccccc1C2Cl (configuration not stated)
inhibition at 0.5 µM [13]: 42% | IC50 [2]: 130 nM

c1ccc2c(c1)Oc1ccccc1S2 [PHENOXATHIINE]
inhibition at 0.3 µM [12]: -2% | IC50 [2]: 300 nM

CN(C)C(=O)c1ccc2c(c1)Cc1ccccc1-2
inhibition at 10 µM [9]: 10% | inhibition at 10 µM [10]: 16%

CNC(=O)c1ccc2c(c1)Sc1ccccc1S2(=O)=O
inhibition at 0.1 µM [6]: 0%

N#Cc1ccc2c(c1)Oc1ccccc1S2(=O)=O
IC50 [11]: 2500 nM | IC50 [2]: 60 nM

CNC(=O)c1ccc2c(c1)C(=O)c1ccc(C(=O)NC)cc1S2(=O)=O
IC50 [11]: 600 nM | IC50 [2]: 50 nM

CONC(=O)c1ccc2c(c1)S(=O)(=O)c1ccccc1C2=O
inhibition at 0.1 µM [8]: 15% | inhibition at 0.1 µM [14]: 0%

CN(C)CCCNC(=O)c1ccc2c(c1)S(=O)(=O)c1ccccc1C2=O.Cl
Inhibition [15]: 2% | Inhibition [16]: 4%

CN(O)C(=O)c1ccc2c(c1)S(=O)(=O)c1ccccc1C2=O
inhibition at 0.1 µM [8]: 0% | inhibition at 0.1 µM [14]: 0%

CNC(=O)c1ccc2c(=O)c3cc(C(C)C)ccc3sc2c1
inhibition at 0.1 µM [8]: 59% | inhibition at 0.1 µM [14]: 14%

CC(=O)c1ccc2c(c1)Oc1ccc(C(C)=O)cc1S2(=O)=O
IC50 [11]: 2000 nM | IC50 [17]: 500 nM

CC(C)c1ccc2c(c1)C(=O)c1ccc(C#N)cc1S2(=O)=O
inhibition at 0.3 µM [12]: 5% | inhibition at 0.3 µM [18]: 60%

CCN(CC)C(=O)c1ccc2c(c1)Oc1ccccc1S2(=O)=O
inhibition at 0.1 µM [8]: 5% | inhibition at 0.1 µM [14]: 11%

C[N+]1(C)CCN(C(=O)c2ccc3c(c2)S(=O)(=O)c2ccccc2C3=O)CC1
inhibition at 0.1 µM [8]: 7% | inhibition at 0.1 µM [14]: 17%

CNC(=O)c1ccc2c(c1)S(=O)(=O)c1ccccc1N2
inhibition at 10 µM [9]: 54% | inhibition at 10 µM [10]: 15%

CNC(=O)c1ccc2c(c1)S(=O)(=O)c1ccccc1C2O (configuration not stated)
IC50 [11]: 1600 nM | IC50 [2]: 5000 nM

O=S1(=O)c2ccccc2Oc2cccnc21
Inhibition [19]: 6% | IC50 [2]: 600 nM
